Most compounds without a hit are left out; they make up all but 2.1% or so of the library.
aDG glyco up – alpha-DG glycosylation activation. 0.22% of 360,000 active. Pro5-aDG cells, alpha-DG glycosylation AlphaScreen (IIH6); 0% Pro5, 100% B10-LARGE cell signal. activation, % at 10 µM;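 active = activation of at least 8% versus controls, or a plate z-score of at least 8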;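 note: Pro5 are CHO cells carrying HIG-tagged alpha-DG that lacks glycosylation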
UCH37 DUB inh – human UCH37 deubiquitinating enzyme inhibition. inhibition, % (no concentration beside the values). Q9Y5K5. purified proteasome/UCH37, Ub-AMC cleavage fluorescence. 0.33% of 330,000 active;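 active = mean inhibition over replicate wells above about 20%, limit read from the data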
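Assay system: Proteasome-bound UCH37. Buffer or medium: pH 7.4 Tris-HCl (50 mM) with ovalbumin, ATP-MgCl2, DTT. Incubation: 30 min preincubation with enzyme, 25 min cleavage at room temperature. Measured by: fluorescence, ex 355 nm, em 460 nm. Read-out basis: percent inhibition. Control set: wells without proteasome as full block, compound-free enzyme plus substrate as uninhibited.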
B2AR ag – agonists of human beta-2 adrenergic receptor inducing internalization; Am2.2-beta2AR cells, FAP receptor internalization, flow cytometry; response, % (test concentration not listed); 0.43% of 340,000 active;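 active = response above a set limit, near 3 SD of response in nonfluorescent compounds, cut at about 42% in these data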
H9c2 protect – myocardial damage modulation in H9c2 cells | H9c2 cardiomyocytes, H2O2 injury protection, ATPLite, 2 h | protection from H2O2 cell death, % at 20 µM | 0.63% of 360,000 active | AID 588492;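 active = compounds giving at least 50% protection of heart cells from peroxide-induced death in the single-dose screen, raw or plate-pattern-corrected value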
HKDC1 inh – inhibitors of human hexokinase HKDC1; Q2TB90; recombinant HKDC1, G6PDH/diaphorase resazurin coupled fluorescence; inhibition, % at 20 µM; 0.16% of 340,000 active; AID 493160;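 active = inhibition above about 35% when tested at 20 µM, limit read from the data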
Target sequence (Q2TB90 whole entry, looked up): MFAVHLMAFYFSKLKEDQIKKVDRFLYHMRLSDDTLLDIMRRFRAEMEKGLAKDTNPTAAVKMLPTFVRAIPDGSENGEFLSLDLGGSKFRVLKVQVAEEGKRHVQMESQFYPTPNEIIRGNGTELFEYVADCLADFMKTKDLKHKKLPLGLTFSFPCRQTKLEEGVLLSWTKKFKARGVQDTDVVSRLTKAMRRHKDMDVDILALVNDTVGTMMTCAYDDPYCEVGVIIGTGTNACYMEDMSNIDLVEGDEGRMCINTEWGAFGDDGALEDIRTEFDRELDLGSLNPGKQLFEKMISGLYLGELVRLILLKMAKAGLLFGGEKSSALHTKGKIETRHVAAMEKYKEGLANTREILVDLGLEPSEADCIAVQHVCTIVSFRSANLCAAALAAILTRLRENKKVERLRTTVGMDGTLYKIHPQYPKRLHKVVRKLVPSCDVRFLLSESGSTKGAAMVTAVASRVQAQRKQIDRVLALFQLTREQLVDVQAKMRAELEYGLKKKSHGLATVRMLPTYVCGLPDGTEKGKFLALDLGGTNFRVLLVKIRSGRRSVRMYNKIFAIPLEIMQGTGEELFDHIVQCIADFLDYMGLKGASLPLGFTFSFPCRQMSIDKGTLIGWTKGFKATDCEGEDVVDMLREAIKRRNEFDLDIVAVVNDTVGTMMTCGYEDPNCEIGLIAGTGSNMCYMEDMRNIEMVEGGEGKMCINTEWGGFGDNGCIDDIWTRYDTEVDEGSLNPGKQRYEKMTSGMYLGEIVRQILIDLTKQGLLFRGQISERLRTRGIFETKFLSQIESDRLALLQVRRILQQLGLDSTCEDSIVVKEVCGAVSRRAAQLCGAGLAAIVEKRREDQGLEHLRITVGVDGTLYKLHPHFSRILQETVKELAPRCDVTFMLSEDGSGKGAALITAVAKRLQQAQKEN
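Test system: recombinant HKDC1 (HK5) hexokinase enzyme, produced in-house / Doses: 20 µM test compound, 1% DMSO / Timing: 90 min, room temperature / Detection: G6PDH/diaphorase-coupled fluorescence, 1 mM NADP, 100 µM resazurin, 525/613 nm / Control set: DMSO wells with and without enzyme mix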
PfG6PD inh – PfG6PD (Plasmodium falciparum) enzyme inhibition; 0.78% of 350,000 active; AID 504690; inhibition, % at 20 µM; PfGluPho enzyme, NADPH resazurin-diaphorase fluorescence;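 active = inhibition reaching at least a set limit at 20 µM in the primary screen, cut at about 59% in these data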
A number is an active result; – = inactive; · = not tested or not shown.

SMILES | aDG glyco up | UCH37 DUB inh | B2AR ag | H9c2 protect | HKDC1 inh | PfG6PD inh
CCOc1cc(C=NNC(=O)c2ccc(N(C)S(=O)(=O)c3ccccc3)cc2)ccc1OC | · | – | · | · | · | ·
COc1ccc(CNn2c(-c3cccs3)nc3ccccc3c2=O)cc1OC | – | – | – | 67.0 | – | –
CN1C(=O)CSc2ccc(NC(=O)Nc3ccccn3)cc21 | – | – | – | 59.2 | – | –
Cn1c(C(=O)Nc2ccc3c(c2)OCCO3)cc2c(=O)n(C)c3ccccc3c21 | – | – | – | 95 | – | –
Nc1ccc(N)c(C(=O)O)c1 | – | · | – | – | 36.0 | 70.9
CC1=C(C#N)C(=O)NC(=O)/C1=C\c1ccc(-c2ccc(C)cc2[N+](=O)[O-])o1 | – | – | – | – | – | –
O=C(CCCn1c(SCC(=O)c2ccc(O)c(O)c2)nc2ccccc2c1=O)NCC1CCCO1 (stereo not given) | – | – | – | 53 | – | –
Cc1ccc(N(CC(=O)NN=Cc2cccs2)S(C)(=O)=O)cc1Cl | · | – | · | · | · | ·
C#CCOCCOCCOCCNc1nc(N2CCN(C(=O)CCCCCCCCCCNC(=O)[C@@H](CCC(=O)O)n3cc(CCCCCN)nn3)CC2)nc(N2CCN(C(=O)CCCCCCCCCCNC(=O)[C@H](CCCCN)n3cc(C[C@@H](C)CC)nn3)CC2)n1 | – | · | – | – | – | –
COc1cc(-c2cnc3c(NC=O)cc(-c4ccsc4)cn23)cc(OC)c1OC | – | · | · | 56 | · | ·
COc1cc(CNc2ccc3[nH]c(=O)[nH]c3c2)ccc1OCc1ccccc1C | – | – | – | – | – | –
C=CCn1c(SCc2ccc(OC)cc2)nnc1-c1cccnc1 | – | – | – | – | – | –
CCOC(=O)c1c(C)[nH]c(C)c1C(=O)COc1ncnc2cc([N+](=O)[O-])ccc12 | – | – | – | 65 | – | –
CC(=O)N(C1=C(O)c2ccccc2C(=O)C1=O)C1CCCCC1 | – | – | – | – | – | –
CC1(C)CC2CC(C)(CN2C(=O)COC(=O)c2n[nH]c(=O)c3ccccc23)C1 (stereo not given) | – | – | – | 60 | – | –
O=c1c2ccccc2nc(-c2ccco2)n1N=Cc1ccccc1O | · | – | · | · | · | ·
CCn1c(CSc2nc3ccccc3s2)nnc1SCC(=O)c1ccc(O)c(O)c1 | – | – | – | 62 | – | –
CC(/C=C/c1ccccc1F)=NNC(=O)c1ccccc1 | · | – | · | · | · | ·
O=C(CCc1nc2ccccc2c(=O)[nH]1)NNC(=O)COc1cccc(F)c1 | – | – | – | 96 | – | –
CCOC(=O)c1ccc(C=NO)[n+](Cc2ccccc2)c1 | · | – | · | · | · | ·
COc1cc(NC(=O)c2cc3c(C)nc4ccccc4c3o2)cc(OC)c1OC | – | – | – | 66.3 | – | –
CCOC(=O)NN=Cc1ccc(Oc2ccccc2)cc1 | · | – | · | · | · | ·
O=C(CCc1nc2ccccc2c(=O)[nH]1)Nc1ccc(F)c([N+](=O)[O-])c1 | – | – | – | 50 | – | –
Cc1cc(C)c2c(c1)/C(=C/C(=O)c1ccc(Br)s1)C(=O)N2 | – | – | 65 | – | – | –
O=C(NN=Cc1ccc(OC(=O)c2ccc(Br)cc2)cc1)c1ccncc1 | · | – | · | · | · | ·
SMILES | aDG glyco up | UCH37 DUB inh | B2AR ag | H9c2 protect | HKDC1 inh | PfG6PD inh
COc1ccc(Br)cc1C=NNC(=O)c1cccc(S(=O)(=O)N2CCOCC2)c1 | · | – | · | · | · | ·
O=C(COC(=O)c1ccc([N+](=O)[O-])s1)c1ccc[nH]1 | – | · | – | – | – | –
COc1cc(C=NNC(=O)c2nnn(-c3nonc3N)c2C(C)C)ccc1OCc1ccc(F)cc1 | · | – | · | · | · | ·
O=C1C=CC(=O)N1c1ccccc1N1C(=O)C=CC1=O | – | – | – | – | – | 114.4
O=C1C=CC(=O)C(CNc2ccc(C(=O)OCc3ccccc3)cc2)=C1 | – | · | – | – | 46.7 | 74.6
COc1ccc(-c2noc(CN(C)S(=O)(=O)c3ccccc3)n2)cc1OC | – | – | – | 55 | – | –
COc1cc(C(=O)NNC(=O)c2ccc3ccccc3n2)cc(OC)c1OC | – | – | – | 60.6 | – | –
CCN1CCN(C(=S)c2ccc(Br)cc2)CC1 | – | – | – | – | – | –
NNC(=O)c1oc2nc(-c3ccco3)cc(-c3ccco3)c2c1N | – | – | – | – | – | –
COc1ccc(C=NNC(=O)CCN2CCCCC2c2cccnc2)cc1Cn1cc([N+](=O)[O-])cn1 (stereo not given) | · | – | · | · | · | ·
COc1ccc(C=NNC(=O)c2ccco2)cc1Cn1nc(C)cc1C | · | – | · | · | · | ·
COc1ccc(NC(=O)c2cc3c(COC(C)=O)cnc(C)c3oc2=Nc2cccc(C(=O)O)c2)c(OC)c1 | – | – | – | – | – | 67.8
Cc1nc(N2CCN(S(=O)(=O)c3cccc4nonc34)CC2)c2c3c(sc2n1)CCCC3 | – | – | – | 49 | – | –
CC(=O)Nc1ccc(S(=O)(=O)Nc2cccc(-c3csc(C)n3)c2)cc1 | – | – | – | – | – | –
O=C(OCC(=O)N1CCc2ccccc21)c1n[nH]c(=O)c2ccccc12 | – | – | – | 73 | – | –
O=C(Cn1cnc([N+](=O)[O-])n1)NN=Cc1ccccc1O | · | – | · | · | · | ·
COc1ccc(NC(=S)Nc2ccc3nc(C)c(C)nc3c2)cc1 | – | – | – | – | – | –
O=c1cc(COc2ncnc3c(Cl)cc(Cl)cc23)nc2sccn12 | – | – | – | 55 | – | –
O=C(CCN1CCN(C(c2ccccc2)c2ccccc2)CC1)N/N=C/c1ccc(O)cc1O | – | · | – | 61 | – | –
C#CCOCCOCCOCCNc1nc(N2CCN(C(=O)CCCCCCCCCCNC(=O)Cn3cc(CCCCCN)nn3)CC2)nc(N2CCN(C(=O)CCCCCCCCCCNC(=O)Cn3cc(C[C@@H](C)O)nn3)CC2)n1 | – | · | 72.2 | – | – | –
CC(C)C(=O)N1CCN(c2ccc(NC(=O)COc3ccccc3[N+](=O)[O-])cc2)CC1 | – | – | – | 72 | – | –
COc1ccc(C=NNC(=O)c2[nH]nc3c2CCc2ccccc2-3)cc1OC | · | – | · | · | · | ·
CN1C(=O)CSc2ccc(NC(=O)N3CCN(c4ccccn4)CC3)cc21 | – | – | – | 57.3 | – | –
CC(=O)/C(=N/Nc1ccc(Br)cc1)N1CCCc2ccccc21 | – | · | – | – | – | –
Cc1cc(O)c(C=Nc2ccc(N3CCOCC3)cc2)c(C)c1Cl | – | – | – | 83.1 | – | –
SMILES | aDG glyco up | UCH37 DUB inh | B2AR ag | H9c2 protect | HKDC1 inh | PfG6PD inh
COc1cc(C(=O)N/N=C(\C)c2ccccn2)cc(OC)c1OC | – | · | – | 58.5 | – | –
N=C1/C(=C\c2ccc(-c3ccc(C(=O)O)cc3)o2)C(=O)N=C2SC=C(c3ccccc3)N12 | – | – | – | – | 40 | –
Cc1ccc(CN2CCN(/N=C/c3ccccc3)CC2)cc1 | – | · | – | – | – | –
CC(CCN1CCc2nc(-c3ccccc3)c(-c3ccccc3)cc2C1)=NOC[C@@H](C)[C@H](OCc1ccccc1)C(C)C | · | – | · | · | · | ·
O=C(Nc1ccccc1C(=O)Nc1ccccc1C(=O)NCc1ccco1)c1ccco1 | – | – | – | 52 | – | –
CCOc1cc(CNc2ccc3cn[nH]c3c2)ccc1OC | – | – | – | – | – | –

Assay outcomes: PubChem, several laboratories
